This note sets out measurements from ChEMBL document CHEMBL1240310, “Combinatorial chemistry identifies high-affinity peptidomimetics against alpha4beta1 integrin for in vivo tumor imaging” (Nat Chem Biol, 2006).

Test [1] has as its system Mus musculus. Kind of test: In vivo inhibition of alpha4beta1 integrin expressed in human Molt-4 cells xenografted into mouse at 60 nmol/kg, iv up to 24 hrs by NIRF imaging. It is filed as functional, organism-based. The gist of the method: (§1)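 Nude (nu/nu) mice bearing subcutaneous shoulder Molt-4 xenografts (about 5 × 10^6 cells injected; tumors 0.5–1.0 cm). Probe made by complexing biotinylated ligand with SA-Alexa Fluor680 at 5:1 molar ratio, 1 h, 4 °C. Given 60 nmol kg-1 i.v. (n = 3). Imaged under pentobarbital anesthesia (60 mg kg-1 i.p.) at 0–44 h; excitation 625 nm, emission 700 nm, 30 s exposure. Tumor vs normal ROI intensities compared.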
(In xenograft studies the graft and the host belong to different species.)

Test [2] concerns CHO. The experiment in a line: Binding affinity to alpha4beta1 integrin G184A mutant expressed in CHO cells by flow cytometry. It is filed as cell-based. In a few lines:
(§2)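 CHO cells stably expressing wild-type or single-Ala mutant human α4 paired with endogenous hamster β1. Cells incubated with biotinylated ligand in TBS (1 mM Mn2+), then SA-PE, and read by flow cytometry. Binding normalized to α4 expression measured with mAb B5G10. Mean ± s.d. of triplicates.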
(Flow cytometry measures light scatter and fluorescence of single cells or particles in a stream.)

Test [3] addresses T1, Integrin alpha-4/beta-1 (Homo sapiens) (UniProt P05556+P13612). The experiment in a line: Binding affinity to alpha4beta1 integrin expressed in CHO cells by flow cytometry. It is filed as cell-based. In a few lines:
(§3)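 Cells (0.5 × 10^6) incubated with biotinylated ligand (100 nM) for 1 h at 4 °C in TBS with 1 mM Mg2+/Mn2+, washed, then stained with SA-PE. Fluorescence of 10,000 cells read by flow cytometry. Integrin-transfected CHO lines as previously described; α4 expression probed with anti-α4 mAb P1H4 plus FITC secondary.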

Test [4] has as its target T1, Integrin alpha-4/beta-1 (Homo sapiens). The experiment in a line: Binding affinity to alpha4beta1 integrin expressed in human K562 cells by flow cytometry. It is filed as cell-based. In a few lines: as §3
Test [5] deals with Integrin alpha2/beta1 (Homo sapiens) (UniProt P05556+P17301). Kind of test: Binding affinity to alpha2beta1 integrin expressed in CHO cells by flow cytometry. It is filed as cell-based. In a few lines:
as §3

The target of test [6] is ITGA6-ITGB1 complex (Homo sapiens) (UniProt P05556+P23229). Kind of test: Binding affinity to alpha6beta1 integrin expressed in CHO cells by flow cytometry. It is filed as cell-based. In a few lines:
as §3

Test [7] addresses ITGB1-ITGA9 complex (Homo sapiens) (UniProt P05556+Q13797). Kind of test: Binding affinity to alpha9beta1 integrin expressed in CHO cells by flow cytometry. It is filed as cell-based. In a few lines:
as §3

The target of test [8] is Intercellular adhesion molecule (ICAM-1), Integrin alpha-L/beta-2 (Homo sapiens) (UniProt P20701+P05362+P05107). Kind of test: Binding affinity to alphaLbeta2 integrin expressed in CHO cells by flow cytometry. It is filed as cell-based. The gist of the method: as §3
Test [9] concerns the target Integrin alpha-M/beta-2 (Homo sapiens) (UniProt P05107+P11215). The experiment in a line: Binding affinity to alphaMbeta2 integrin expressed in CHO cells by flow cytometry. It is filed as cell-based. The gist of the method:
as §3

For test [10], the target named is T1, Integrin alpha-4/beta-1 (Homo sapiens). The experiment in a line: Binding affinity to alpha4beta1 integrin transfected human Molt-4 cells by flow cytometry. It is filed as cell-based. In a few lines:
as §3

Test [11] shares this target. The experiment in a line: Binding affinity to alpha4beta1 integrin expressed in human Reh cells by flow cytometry. It is filed as cell-based. In a few lines: as §3
Test [12] has the same target. The experiment in a line: Binding affinity to alpha4beta1 integrin expressed in human HL-60 cells by flow cytometry. It is filed as cell-based. The gist of the method:
as §3

Test [13] relates to CHO. Kind of test: Binding affinity to human alpha4 G181A mutant/hamster beta-1 integrin expressed in CHO cells by flow cytometry. It is filed as cell-based. The gist of the method:
as §2

Test [14] concerns CHO. The experiment in a line: Binding affinity to human alpha4 P183A mutant/hamster beta-1 integrin expressed in CHO cells by flow cytometry. It is filed as cell-based. The gist of the method: as §2
The test system of test [15] is CHO. The experiment in a line: Binding affinity to human alpha4 S185A mutant/hamster beta-1 integrin expressed in CHO cells by flow cytometry. It is filed as cell-based. The gist of the method: as §2
The test system of test [16] is CHO. The experiment in a line: Binding affinity to human alpha4 S186A mutant/hamster beta-1 integrin expressed in CHO cells by flow cytometry. It is filed as cell-based. The gist of the method:
as §2

The test system of test [17] is CHO. The experiment in a line: Binding affinity to human alpha4 Y187A mutant/hamster beta-1 integrin expressed in CHO cells by flow cytometry. It is filed as cell-based. In a few lines:
as §2

The subject of test [18] is CHO. Kind of test: Binding affinity to human alpha4 W188A mutant/hamster beta-1 integrin expressed in CHO cells by flow cytometry. It is filed as cell-based. The gist of the method:
as §2

Test [19] deals with CHO. The experiment in a line: Binding affinity to human alpha4 T189A mutant/hamster beta-1 integrin expressed in CHO cells by flow cytometry. It is filed as cell-based. In a few lines: as §2
For test [20], the system named is CHO. Kind of test: Binding affinity to human alpha4 G190A mutant/hamster beta-1 integrin expressed in CHO cells by flow cytometry. It is filed as cell-based. In a few lines: as §2
Test [21] deals with CHO. The experiment in a line: Binding affinity to human alpha4 S191A mutant/hamster beta-1 integrin expressed in CHO cells by flow cytometry. It is filed as cell-based. In a few lines: as §2
The test system of test [22] is CHO. The experiment in a line: Binding affinity to human alpha4 Y195A mutant/hamster beta-1 integrin expressed in CHO cells by flow cytometry. It is filed as cell-based. In a few lines:
as §2

Test [23] concerns CHO. The experiment in a line: Binding affinity to human alpha4 N196A mutant/hamster beta-1 integrin expressed in CHO cells by flow cytometry. It is filed as cell-based. The gist of the method:
as §2

Test [24] deals with CHO. Kind of test: Binding affinity to human alpha4 N200A mutant/hamster beta-1 integrin expressed in CHO cells by flow cytometry. It is filed as cell-based. The gist of the method:
as §2

The subject of test [25] is CHO. The experiment in a line: Binding affinity to human alpha4 K201A mutant/hamster beta-1 integrin expressed in CHO cells by flow cytometry. It is filed as cell-based. In a few lines: as §2
The test system of test [26] is CHO. Kind of test: Binding affinity to human alpha4 Y202A mutant/hamster beta-1 integrin expressed in CHO cells by flow cytometry. It is filed as cell-based. In a few lines:
as §2

In test [27] the test system is CHO. Kind of test: Binding affinity to human alpha4 K203A mutant/hamster beta-1 integrin expressed in CHO cells by flow cytometry. It is filed as cell-based. The gist of the method: as §2
Test [28] concerns Mus musculus. Kind of test: In vivo inhibition of alpha4beta1 integrin expressed in human Molt-4 cells xenografted into mouse at 60 nmol/kg, iv up to 44 hrs by NIRF imaging. It is filed as functional, organism-based. In a few lines:
as §1

Test [29] deals with T1, Integrin alpha-4/beta-1 (Homo sapiens). Kind of test: Inhibition of integrin alpha-4-beta-1-mediated Jurkat cell adhesion to VCAM-1 coated surface by BCECF fluorescence analysis. It is filed as cell-based.
For test [30] the target is unchanged. The experiment in a line: Inhibition of integrin alpha-4-beta-1-mediated Jurkat cell adhesion to CS-1 coated surface by BCECF fluorescence analysis.
Test [31] shares this target. The experiment in a line: Binding affinity to alpha4beta1 integrin expressed in peripheral blood lymphocytes. It is filed as cell-based. In a few lines:
(§4)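 Normal peripheral blood lymphocytes isolated from healthy-donor blood by Ficoll-Paque gradient. Cells (0.5 × 10^6) incubated 1 h at 4 °C with biotinylated ligand (100 nM) in TBS, then SA-PE, and 10,000 cells read by flow cytometry. Mn2+ added for integrin activation where indicated. Activation state checked with anti-β1 LIBS mAb.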

The target is the same in test [32]. Kind of test: Binding affinity to alpha4beta1 integrin expressed in peripheral blood lymphocytes in presence of Mn2+. It is filed as cell-based. The gist of the method: as §4
The subject of test [33] is CHO. Kind of test: Binding affinity to wild type human alpha4hamster beta-1 integrin expressed […] cells by flow cytometry. It is filed as cell-based. In a few lines:
as §2

The source made the active and inactive calls. The rule behind the calls is not given here.

Integrin alpha-M/beta-2 (Homo sapiens), sequence (P05107 23-769 limits assumed, other chains not shown): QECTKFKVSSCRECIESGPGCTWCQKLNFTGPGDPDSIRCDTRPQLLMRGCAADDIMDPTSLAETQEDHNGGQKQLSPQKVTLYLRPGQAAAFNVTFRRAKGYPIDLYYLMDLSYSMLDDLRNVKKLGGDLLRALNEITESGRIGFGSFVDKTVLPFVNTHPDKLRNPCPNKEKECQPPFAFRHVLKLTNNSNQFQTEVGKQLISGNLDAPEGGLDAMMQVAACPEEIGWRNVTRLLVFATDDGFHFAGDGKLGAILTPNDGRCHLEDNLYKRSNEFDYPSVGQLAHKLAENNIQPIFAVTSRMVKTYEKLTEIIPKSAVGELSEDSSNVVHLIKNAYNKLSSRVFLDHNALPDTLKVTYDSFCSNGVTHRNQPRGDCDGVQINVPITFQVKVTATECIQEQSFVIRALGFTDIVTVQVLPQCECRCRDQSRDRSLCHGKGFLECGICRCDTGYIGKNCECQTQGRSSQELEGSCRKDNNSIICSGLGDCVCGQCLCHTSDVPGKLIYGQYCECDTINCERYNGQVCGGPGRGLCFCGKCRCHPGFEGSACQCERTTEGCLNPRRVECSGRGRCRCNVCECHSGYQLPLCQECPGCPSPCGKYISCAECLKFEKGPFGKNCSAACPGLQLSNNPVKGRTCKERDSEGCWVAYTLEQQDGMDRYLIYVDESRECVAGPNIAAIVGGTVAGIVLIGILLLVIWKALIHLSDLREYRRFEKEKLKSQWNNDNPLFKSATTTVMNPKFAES

On to `Cc1ccccc1NC(=O)Nc1ccc(CC(=O)N[C@@H](CCCCNC(=O)/C=C/c2cccnc2)C(=O)N[C@@H](CCCC(=O)O)C(=O)NC2(C(=O)NCCOCCOCCNC(=O)CCC(=O)NCCOCCOCCNC(=O)CCC(=O)N[C@@H](CCCCNC(=O)CCCC[C@@H]3SC[C@@H]4NC(=O)N[C@@H]43)C(N)=O)CCCCC2)cc1`, for which the inhibition result in test [1] was “inactive”.
With `Cc1ccccc1NC(=O)Nc1ccc(CC(=O)N[C@@H](CCCCNC(=O)/C=C/c2cccnc2)C(=O)N[C@@H](CCCC(=O)O)C(=O)NC2(C(N)=O)CCCCC2)cc1`, the outcome in [2], in test [3], in test [4], in test [10], in [11] and in test [12] was Active. In addition, the outcome in test [13], in test [14], in test [15], in [16], in [19] and in test [21] was Active. In addition, the result in test [22], in test [23], in test [24], in test [25], in [26] and in test [27] was Active. In addition, the outcome in test [32] and in test [33] was Active. Moreover, the outcome in test [5], in test [6], in test [7], in test [8], in test [9] and in [17] was inactive. In addition, the outcome in test [18], in test [20] and in test [31] was inactive. Further, the inhibition entry in [28], in [29] and in [30] was “Active” in each case.
